In ChEMBL document CHEMBL1135477, “Antifungal agents. 10. New derivatives of 1-[(aryl)[4-aryl-1H-pyrrol-3-yl]methyl]-1H-imidazole, synthesis, anti-candida activity, and quantitative structure-analysis relationship studies” (J Med Chem, 2002):
In brackets after ≈: the same amount, converted by molar mass.

How the values were obtained:
Format in all cases: functional
[1] = test system: Candida; experiment: (§1) In vitro antifungal activity against 40 strains at pH 5.8,(percent of resistant species at 256 ug/mL)
Method in brief: (§2)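 Broth serial-dilution test in Sabouraud broth at pH 7.2 or 5.8, against 40 fresh clinical C. albicans isolates from hospitalized patients. Inocula were 10³/mL, pre-grown 18 h at 37 °C in Sabouraud dextrose broth. Compound from a DMSO/water stock was twofold-diluted over 0.25–256 µg/mL. Visible growth was read at 24 h, 37 °C.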

[2] = test system: Candida albicans; experiment: Tested in vitro for antifungal activity against Candida albicans at pH 5.8 (range 1-8)
Method in brief: (§3)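 Broth serial-dilution MIC against 40 clinical C. albicans isolates from hospitalized patients, grown in Sabouraud broth at pH 7.2 or 5.8. Cells were pre-grown 18 h at 37 °C, inoculated at 10³/mL, and read at 24 h, 37 °C. Doubling dilutions ran 0.25–256 μg/mL from a DMSO/water solution. MIC was the lowest concentration with no visible growth against a DMSO/water blank.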

[3] = test system: Candida albicans; experiment: In vitro antifungal activity against Candida albicans (40 strains) at pH 7.2(value ranges from 0.5 to 32); method in brief: as §3
[4] = test system: Candida albicans; experiment: In vitro antifungal activity against Candida albicans (40 strains) at pH 7.2,(percent of resistant species at 256 ug/mL); method in brief: as §2
[5] = test system: Candida; experiment: Tested in vitro for antifungal activity against Candida species. at pH 7.2 (percent of resistant species at 256 ug/mL)
Method in brief: (§4)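 Broth serial-dilution test in Sabouraud broth at pH 7.2 or 5.8, against 3 fresh clinical non-albicans isolates (two C. glabrata, one C. krusei). Inocula were 10³/mL, pre-grown 18 h at 37 °C. Compound was twofold-diluted over 0.25–256 µg/mL and read at 24 h, 37 °C for visible growth.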

[6] = test system: Candida; experiment: Tested in vitro for antifungal activity against Candida species. at pH 7.2 (value ranges from 0.5 to 8)
Method in brief: (§5)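 Fresh clinical isolates (two C. glabrata, one C. krusei) were pre-grown 18 h at 37 °C in Sabouraud dextrose broth. Broth double-dilution was run in Sabouraud broth at pH 5.8 or 7.2 over 0.25–256 µg/mL from a DMSO/water stock, with 10³/mL inoculum.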

[7] = test system: Candida albicans; experiment: In vitro antifungal activity against Candida albicans (40 strains) at pH 7.2; method in brief: as §3
[8] = test system: Candida; experiment: Tested in vitro for antifungal activity against Candida species. at pH 7.2; method in brief: as §5
[9] = test system: Candida albicans; experiment: In vitro antifungal activity against Candida albicans (40 strains) at pH 5.8,(percent of resistant species at 256 ug/mL); method in brief: as §2
[10] = target: Lanosterol 14-alpha demethylase (Candida albicans (strain SC5314 / ATCC MYA-2876) (Yeast), UniProt P10613); experiment: Anticandida activity- (MIC90 compound) / (MIC90 bifonazole)
[11] = test system: Candida albicans; experiment: Tested in vitro for antifungal activity against Candida albicans at pH 5.8; method in brief: as §3
[12] = test system: Candida; experiment: Tested in vitro for antifungal activity against Candida species. at pH 5.8
Method in brief: (§6)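 Liquid serial-dilution MIC against 3 freshly isolated clinical Candida strains (two C. glabrata, one C. krusei) in Sabouraud broth at pH 7.2 or 5.8. Inoculum was 10³/mL after 18 h pre-culture at 37 °C, read at 24 h, 37 °C. Range was 0.25–256 μg/mL. Endpoint was no visible growth versus a DMSO/water blank.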

[13] = test system: Candida albicans; experiment: In vitro antifungal activity against 40 strains of Candida albicans at pH 5.8; method in brief: as §3
[14] = test system: Candida; experiment: Tested In vitro for antifungal activity against Candida species. at pH 7.2; (percent of resistant species at 256 ug/mL); method in brief: as §4
[15] = test system: Candida albicans; experiment: In vitro antifungal activity against 40 strains of Candida albicans at pH 5.8; (percent of resistant species at 256 ug/mL); method in brief: as §2
[16] = test system: Candida albicans; experiment: In vitro antifungal activity against 40 strains of Candida albicans at pH 5.8; value ranges from <0.25 to 8; method in brief: as §3
[17] = test system: Candida albicans; experiment: In vitro antifungal activity against 40 strains of Candida albicans at pH 7.2; method in brief: as §3
[18] = test system: Candida; experiment: Tested in vitro for antifungal activity against Candida species. at pH 5.8; value ranges from <0.25 to 0.25; method in brief: as §5
[19] = test system: Candida; experiment: Tested In vitro for antifungal activity against Candida species. at pH 7.2; (range is from 0.5 to 1); method in brief: as §6
[20] = test system: Candida; experiment: Tested in vitro for antifungal activity against Candida species. at pH 5.8; (percent of resistant species at 256 ug/mL); method in brief: as §4
[21] = test system: Candida albicans; experiment: In vitro antifungal activity against 40 strains of Candida albicans at pH 7.2; (percent of resistant species (R) at 256 ug/mL); method in brief: as §2
[22] = test system: Candida albicans; experiment: In vitro antifungal activity against 40 strains of Candida albicans at pH 7.2; minimum inhibitory concentration; value ranges from <0.25 to 16; method in brief: as §3
[23] = test system: Candida; experiment: Tested In vitro for antifungal activity against Candida species. at pH 7.2; method in brief: as §6
[24] = test system: Candida albicans; experiment: as §1; method in brief: as §2
[25] = test system: Candida; experiment: Tested in vitro for antifungal activity against candida Spp (Candida glabrata, Candida krusei) at pH 7.2 (percent of resistant species at 256 ug/mL); method in brief: as §4
[26] = test system: Candida; experiment: Tested In vitro for antifungal activity against candida Spp (Candida glabrata, Candida krusei) at pH 7.2
Method in brief: (§7)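 Inocula were 10³/mL, pre-grown 18 h at 37 °C. MIC is the lowest concentration with no visible growth versus a blank at 24 h, 37 °C. The mean MIC is ΣMICi over the strain number; MIC50/MIC90 are also reported.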

[27] = test system: Candida albicans; experiment: In vitro antifungal activity against 40 strains at pH 7.2 minimum inhibitory concentration
Method in brief: (§8)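 Inocula were 10³/mL, pre-grown 18 h at 37 °C. MIC is the lowest concentration with no visible growth versus a DMSO/water blank at 24 h, 37 °C. The mean MIC is ΣMICi over the total strain number; MIC50/MIC90 cover 50%/90% of strains.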

[28] = test system: Candida; experiment: In vitro antifungal activity against candida Spp (Candida glabrata, Candida krusei) at pH 5.8,(percent of resistant species at 256 ug/mL); method in brief: as §4
[29] = test system: Candida albicans; experiment: Tested In vitro for antifungal activity at pH 5.8
[30] = test system: Candida; experiment: Tested In vitro for antifungal activity against candida Spp (Candida glabrata, Candida krusei) at pH 5.8; method in brief: as §7
[31] = test system: Candida albicans; experiment: In vitro antifungal activity against 40 strains at pH 7.2,(percent of resistant species at 256 ug/mL); method in brief: as §2
[32] = test system: Candida albicans; experiment: In vitro antifungal activity against 40 strains at pH 7.2; method in brief: as §8

Sequence of Lanosterol 14-alpha demethylase (P10613 whole entry): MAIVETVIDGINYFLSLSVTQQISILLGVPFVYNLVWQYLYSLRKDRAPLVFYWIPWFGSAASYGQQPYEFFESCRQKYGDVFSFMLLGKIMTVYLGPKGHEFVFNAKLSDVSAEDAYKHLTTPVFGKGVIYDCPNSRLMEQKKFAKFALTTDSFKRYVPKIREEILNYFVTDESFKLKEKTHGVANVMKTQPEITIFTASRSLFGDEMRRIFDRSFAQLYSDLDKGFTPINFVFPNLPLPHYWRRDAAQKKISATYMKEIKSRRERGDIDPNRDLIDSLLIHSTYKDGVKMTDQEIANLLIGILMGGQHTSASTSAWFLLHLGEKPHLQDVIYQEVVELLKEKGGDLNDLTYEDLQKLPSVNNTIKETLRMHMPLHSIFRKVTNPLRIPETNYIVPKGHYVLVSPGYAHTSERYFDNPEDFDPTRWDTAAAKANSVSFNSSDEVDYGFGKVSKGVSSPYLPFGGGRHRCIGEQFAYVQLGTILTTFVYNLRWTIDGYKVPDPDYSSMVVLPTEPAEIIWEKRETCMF

## Clc1ccc(-c2c[nH]cc2[C@H](c2ccc(Cl)cc2Cl)n2ccnc2)cc1
[1]
  Resistance: 0%
[2]
  Range: 8 µg/mL
[3]
  Range: 32 µg/mL
[4]
  Resistance: 0%
[5]
  Resistance: 0%
[6]
  Range: 8 µg/mL
[7]
  MIC: 2.14 µg/mL (≈ 5.31 µM)
  MIC50: 2 µg/mL (≈ 4.97 µM)
  MIC90: 4 µg/mL (≈ 9.93 µM)
[8]
  MIC: 5.01 µg/mL (≈ 12.4 µM)
  MIC50: 8 µg/mL (≈ 19.9 µM)
  MIC90: 8 µg/mL (≈ 19.9 µM)
[9]
  Resistance: 0%
[10]
  Ratio: 0.8
[11]
  MIC: 3.6 µg/mL (≈ 8.94 µM)
  MIC50: 1 µg/mL (≈ 2.48 µM)
  MIC90: 2 µg/mL (≈ 4.97 µM)
[12]
  MIC: 6 µg/mL (≈ 14.9 µM)
  MIC50: 8 µg/mL (≈ 19.9 µM)
  MIC90: 64 µg/mL (≈ 159 µM)
  Range: 64 µg/mL

## Clc1ccc(COC(Cn2ccnc2)c2ccc(Cl)cc2Cl)c(Cl)c1 (stereo unspecified) [MICONAZOLE]
[13]
  MIC: 0.57 µg/mL (≈ 1.37 µM)
  MIC50: 0.5 µg/mL (≈ 1.2 µM)
  MIC90: 2 µg/mL (≈ 4.81 µM)
[14]
  Resistance: 0%
[15]
  Resistance: 0%
[16]
  Range: < 8 µg/mL
[17]
  MIC: 1.16 µg/mL (≈ 2.79 µM)
  MIC50: 0.5 µg/mL (≈ 1.2 µM)
  MIC90: 2 µg/mL (≈ 4.81 µM)
[18]
  Range: <0.25 µg/mL
[19]
  Range: 1 µg/mL
[20]
  Resistance: 0%
[21]
  Resistance: 0%
[22]
  Range: 16 µg/mL
[23]
  MIC: 0.83 µg/mL (≈ 1.99 µM)
  MIC50: 1 µg/mL (≈ 2.4 µM)
  MIC90: 1 µg/mL (≈ 2.4 µM)
[12]
  MIC: 0.156 µg/mL (≈ 0.375 µM)
  MIC50: 0.5 µg/mL (≈ 1.2 µM)
  MIC90: 8 µg/mL (≈ 19.2 µM)

## c1ccc(-c2ccc(C(c3ccccc3)n3ccnc3)cc2)cc1 (stereo unspecified) [BIFONAZOLE]
[24]
  Resistance: 0%
[25]
  Resistance: 0%
[26]
  MIC: 4.16 µg/mL (≈ 13.4 µM)
  MIC50: 4 µg/mL (≈ 12.9 µM)
  MIC90: 8 µg/mL (≈ 25.8 µM)
  Range: 0.5 µg/mL
[27]
  Range: 0.5 µg/mL
[28]
  Resistance: 0%
[29]
  MIC: 5.85 µg/mL (≈ 18.8 µM)
  MIC50: 2 µg/mL (≈ 6.44 µM)
  MIC90: 4 µg/mL (≈ 12.9 µM)
  Range: 1 µg/mL
[30]
  MIC: 4 µg/mL (≈ 12.9 µM)
  MIC50: 4 µg/mL (≈ 12.9 µM)
  MIC90: 32 µg/mL (≈ 103 µM)
  Range: 2 µg/mL
[31]
  Resistance: 0%
[32]
  MIC: 2.44 µg/mL (≈ 7.86 µM)
  MIC50: 2 µg/mL (≈ 6.44 µM)
  MIC90: 4 µg/mL (≈ 12.9 µM)
